Source: ChEMBL document CHEMBL1127290, “1-(2,5-Dimethoxy-4-(trifluoromethyl)phenyl)-2-aminopropane: a potent serotonin 5-HT2A/2C agonist” (J Med Chem, 1994)

Key:
[1] = target: 5-hydroxytryptamine receptor 2A (Mus musculus) (UniProt P35363); assay: Percent of maximum stimulation of phosphatidylinositol turnover at cloned 5-hydroxytryptamine 2A receptor in 3T3 cells; format: functional, cell-based; conditions: NIH3T3
[2] = target: T1, 5-hydroxytryptamine receptor 2C (Mus musculus) (UniProt P34968); assay: Percent of maximum stimulation of phosphatidylinositol turnover at cloned 5-hydroxytryptamine 2C receptor in A9 cells; format: functional, cell-based
T1 sequence (whole entry): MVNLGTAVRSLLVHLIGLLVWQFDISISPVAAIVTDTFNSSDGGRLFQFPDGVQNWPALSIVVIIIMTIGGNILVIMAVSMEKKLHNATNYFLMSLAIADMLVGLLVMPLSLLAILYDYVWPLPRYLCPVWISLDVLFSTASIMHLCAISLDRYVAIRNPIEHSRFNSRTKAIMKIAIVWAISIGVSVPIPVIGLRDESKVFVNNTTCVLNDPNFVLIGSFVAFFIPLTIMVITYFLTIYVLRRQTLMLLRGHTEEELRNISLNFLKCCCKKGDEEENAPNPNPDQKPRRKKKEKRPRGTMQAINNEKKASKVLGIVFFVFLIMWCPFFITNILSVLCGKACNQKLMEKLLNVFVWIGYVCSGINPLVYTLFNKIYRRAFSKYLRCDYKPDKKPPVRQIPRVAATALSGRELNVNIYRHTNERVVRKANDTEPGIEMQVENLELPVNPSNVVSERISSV
Summary of the method: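 A9 cells expressing cloned 5-HT2C receptor, labelled 18 h with 1 μCi/mL [3H]inositol in inositol-free DMEM with dialysed serum. Compounds given 60 min with 10 mM LiCl in Krebs bicarbonate buffer, then [3H]inositol monophosphate accumulation measured. Expressed as % of the 5-HT (10^-5 M) maximum minus control. Vmax by nonlinear regression. Triplicates in three experiments, mean ± SE.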

5-hydroxytryptamine receptor 2A (Mus musculus), sequence (P35363 whole entry): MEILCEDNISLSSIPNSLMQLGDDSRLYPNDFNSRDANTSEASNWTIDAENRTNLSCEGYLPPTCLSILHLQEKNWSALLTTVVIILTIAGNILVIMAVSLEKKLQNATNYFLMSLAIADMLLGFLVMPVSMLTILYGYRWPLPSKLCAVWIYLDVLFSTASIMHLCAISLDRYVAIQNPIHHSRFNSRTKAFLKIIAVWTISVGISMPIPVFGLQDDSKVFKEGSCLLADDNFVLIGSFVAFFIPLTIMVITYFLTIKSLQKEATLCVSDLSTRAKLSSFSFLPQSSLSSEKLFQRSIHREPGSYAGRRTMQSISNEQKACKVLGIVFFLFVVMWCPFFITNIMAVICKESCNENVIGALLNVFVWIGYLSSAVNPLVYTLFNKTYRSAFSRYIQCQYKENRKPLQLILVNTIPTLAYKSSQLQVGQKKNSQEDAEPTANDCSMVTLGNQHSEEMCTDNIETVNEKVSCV

## COc1cc(C(F)(F)F)c(OC)cc1CCN
[1]
  K aff: 165 nM
[2]
  K aff: 32 nM

## COc1cc(C(F)(F)F)c(OC)cc1CC(C)N (stereo unspecified)
[1]
  K aff: 86 nM
[2]
  K aff: 43 nM

## COc1cc(CC(C)N)c(OC)cc1I (stereo unspecified)
[1]
  K aff: 119 nM
[2]
  K aff: 43 nM
